This is an account of results in ChEMBL document CHEMBL1125419, “Stereospecificity of amino acid side chains in deltorphin defines binding to opioid receptors” (J Med Chem, 1992).

By Ki is commonly meant the dissociation constant of the complex between target and ligand, obtained from inhibition or displacement. Low values mean a stronger hold on the target, high ones a looser hold on the target.

In test [1] the target is T1, Mu-type opioid receptor (Rattus norvegicus, UniProt P33535). Briefly: Compound was tested for its binding affinity against opioid receptor mu using [3H]DAGO as radioligand.
The target of test [2] is T2, Delta-type opioid receptor (Rattus norvegicus, UniProt P33533). Briefly: Compound was tested for its binding affinity against opioid receptor delta using [3H]DPDPE as radioligand. The method, boiled down: (§1)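 Male Sprague-Dawley rat brain synaptosomes incubated with 0.62 pmol [3H]DPDPE in 50 mM HEPES pH 7.5, 5 mM MgCl2, 1 μM bestatin, bacitracin, 8% glycerol, soybean trypsin inhibitor, 100 μM PMSF; 2 h at 22 °C, duplicates. GF/C filtration, Tris-BSA washes, scintillation counting. 4-9 peptide concentrations over 2-3 log units, n = 3-8; Ki by Cheng-Prusoff.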

Test [3] deals with T2, Delta-type opioid receptor. In words: Inhibition of [3H]DPDPE binding to Opioid receptor delta 1. The essentials:
as §1

In test [4] the target is T1, Mu-type opioid receptor. Briefly: Inhibition of [3H]DAGO binding to rat Opioid receptor mu 1.
Test [5] is described as follows: Opioid receptor delta selectivity was defined as the ratio between Ki(opioid receptor mu)/Ki(opioid receptor delta). It counts as protein assay.

Square brackets hold non-standard residues; d marks the D form. Peptide text beside a SMILES is read from it. Nle = CCCC[C@H](N)C(=O)O

T1 sequence (P33535 whole entry): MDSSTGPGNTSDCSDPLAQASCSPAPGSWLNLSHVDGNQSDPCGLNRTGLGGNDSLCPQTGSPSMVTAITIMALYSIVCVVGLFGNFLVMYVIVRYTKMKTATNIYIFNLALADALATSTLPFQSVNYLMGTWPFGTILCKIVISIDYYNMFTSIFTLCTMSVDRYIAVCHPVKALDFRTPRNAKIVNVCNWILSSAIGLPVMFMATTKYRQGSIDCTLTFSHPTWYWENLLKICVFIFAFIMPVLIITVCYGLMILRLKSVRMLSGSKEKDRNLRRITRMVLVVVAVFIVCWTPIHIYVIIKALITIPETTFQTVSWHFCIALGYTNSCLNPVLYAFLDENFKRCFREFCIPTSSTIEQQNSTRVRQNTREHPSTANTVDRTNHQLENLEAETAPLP
T2 sequence (P33533 whole entry): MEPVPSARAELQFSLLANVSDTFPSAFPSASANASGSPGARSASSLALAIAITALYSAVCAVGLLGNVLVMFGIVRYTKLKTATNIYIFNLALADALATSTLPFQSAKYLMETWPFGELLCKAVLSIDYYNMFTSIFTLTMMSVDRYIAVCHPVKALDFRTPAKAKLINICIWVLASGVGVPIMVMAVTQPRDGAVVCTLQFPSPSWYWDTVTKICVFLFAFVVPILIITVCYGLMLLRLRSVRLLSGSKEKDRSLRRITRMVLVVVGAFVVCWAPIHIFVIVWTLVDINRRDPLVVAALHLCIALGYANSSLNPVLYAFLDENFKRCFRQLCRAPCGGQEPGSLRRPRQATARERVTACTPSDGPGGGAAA

For `CSCC[C@H](NC(=O)[C@H](CC(C)C)NC(=O)[C@@H](Cc1cnc[nH]1)NC(=O)[C@H](Cc1ccccc1)NC(=O)[C@@H](CCSC)NC(=O)[C@@H](N)Cc1ccc(O)cc1)C(=O)N[C@@H](CC(=O)O)C(N)=O`, the Ki worked out at 492 nM at Mu-type opioid receptor [1] and 2.77 nM in test [2].

With `CSCC[C@@H](NC(=O)[C@H](CC(C)C)NC(=O)[C@H](Cc1ccccc1)NC(=O)[C@@H](CCSC)NC(=O)[C@@H](N)Cc1ccc(O)cc1)C(=O)N[C@@H](CC(=O)O)C(N)=O`, the Ki is 25.8 nM in test [3] and 407 nM on Mu-type opioid receptor [4].

With `CSCC[C@@H](NC(=O)[C@H](CC(C)C)NC(=O)[C@H](Cc1c[nH]cn1)NC(=O)[C@H](Cc1ccccc1)NC(=O)[C@@H](CCSC)NC(=O)[C@@H](N)Cc1ccc(O)cc1)C(=O)N[C@@H](CC(=O)O)C(N)=O`, the Ki in test [3] is 0.96 nM; on Mu-type opioid receptor [4], 146 nM. For the compound `CSCC[C@H](NC(=O)[C@H](CC(C)C)NC(=O)[C@H](Cc1c[nH]cn1)NC(=O)[C@H](Cc1ccccc1)NC(=O)[C@@H](C)NC(=O)[C@@H](N)Cc1ccc(O)cc1)C(=O)N[C@@H](CC(=O)O)C(N)=O`, the Ki was determined as 43.7 nM on Mu-type opioid receptor [1] and 0.36 nM in test [2]. In addition, in test [5], the Selectivity was determined as 121. Take `CSCC[C@H](NC(=O)[C@H](CC(C)C)NC(=O)[C@H](Cc1c[nH]cn1)NC(=O)[C@H](Cc1ccccc1)NC(=O)[C@@H](CCSC)NC(=O)[C@@H](N)Cc1ccc(O)cc1)C(=O)N[C@H](CC(=O)O)C(N)=O`: the Ki in test [3] is 0.54 nM; at Mu-type opioid receptor [4], 124 nM. Turning to `CSCC[C@H](NC(=O)[C@H](CC(C)C)NC(=O)[C@H](Cc1cnc[nH]1)NC(=O)[C@H](Cc1ccccc1)NC(=O)[C@@H](CCSC)NC(=O)[C@@H](N)Cc1ccc(O)cc1)C(=O)N[C@@H](CC(=O)O)C(N)=O` [DELTORPHIN A], the Ki at Mu-type opioid receptor [1] worked out at 344 nM; in test [2], 0.45 nM. For the compound `CSCC[C@H](NC(=O)[C@H](CC(C)C)NC(=O)[C@H](Cc1cnc[nH]1)NC(=O)[C@H](Cc1ccccc1)NC(=O)[C@@H](CCSC)NC(=O)[C@H](N)Cc1ccc(O)cc1)C(=O)N[C@@H](CC(=O)O)C(N)=O`, the Ki at Mu-type opioid receptor [1] stood at 7410 nM; in test [2] it was 544 nM. Regarding `CSCC[C@H](NC(=O)[C@H](CC(C)C)NC(=O)[C@H](Cc1ccccc1)NC(=O)[C@@H](C)NC(=O)[C@@H](N)Cc1ccc(O)cc1)C(=O)N[C@@H](CC(=O)O)C(N)=O`, the Ki came out at 13.9 nM in test [3] and 567 nM on Mu-type opioid receptor [4]. The matching figures for `CSCC[C@H](NC(=O)[C@@H](CC(C)C)NC(=O)[C@H](Cc1c[nH]cn1)NC(=O)[C@H](Cc1ccccc1)NC(=O)[C@@H](CCSC)NC(=O)[C@@H](N)Cc1ccc(O)cc1)C(=O)N[C@@H](CC(=O)O)C(N)=O`: 58.5 nM and 691 nM.

For `CCCC[C@H](NC(=O)[C@@H](N)Cc1ccc(O)cc1)C(=O)N[C@@H](Cc1ccccc1)C(=O)N[C@@H](Cc1c[nH]cn1)C(=O)N[C@@H](CC(C)C)C(=O)N[C@@H](CCSC)C(=O)N[C@@H](CC(=O)O)C(N)=O` (H-Y[Nle]FHLMD-NH2), the Selectivity in test [5] worked out at 272. With `CSCC[C@H](NC(=O)[C@H](CC(C)C)NC(=O)[C@@H](Cc1ccccc1)NC(=O)[C@@H](CCSC)NC(=O)[C@@H](N)Cc1ccc(O)cc1)C(=O)N[C@@H](CC(=O)O)C(N)=O`, the Ki in test [3] was determined as 742 nM; at Mu-type opioid receptor [4] it was 2250 nM. Consider `CSCC[C@H](NC(=O)[C@H](CC(C)C)NC(=O)[C@H](Cc1c[nH]cn1)NC(=O)[C@H](Cc1ccccc1)NC(=O)[C@@H](CCSC)NC(=O)[C@@H](N)Cc1ccc(O)cc1)C(=O)N[C@@H](CC(=O)O)C(N)=O`, for which the Selectivity in test [5] was determined as 764. `CSCC[C@H](NC(=O)[C@H](CC(C)C)NC(=O)[C@H](Cc1ccccc1)NC(=O)[C@@H](CCSC)NC(=O)[C@H](N)Cc1ccc(O)cc1)C(=O)N[C@@H](CC(=O)O)C(N)=O`: the Ki in test [3] was 477 nM; on Mu-type opioid receptor [4] it was 7410 nM. For the compound `CSCC[C@H](NC(=O)[C@H](CC(C)C)NC(=O)[C@H](Cc1c[nH]cn1)NC(=O)[C@H](Cc1ccccc1)NC(=O)[C@@H](CCSC)NC(=O)[C@H](N)Cc1ccc(O)cc1)C(=O)N[C@@H](CC(=O)O)C(N)=O`, the Selectivity in test [5] stood at 14. Take `CSCC[C@H](NC(=O)[C@H](CC(C)C)NC(=O)[C@H](Cc1ccccc1)NC(=O)[C@@H](CCSC)NC(=O)[C@@H](N)Cc1ccc(O)cc1)C(=O)N[C@H](CC(=O)O)C(N)=O`: the results for the Ki (in test [3]; on Mu-type opioid receptor [4]) were 9.46 nM and 267 nM, respectively. The matching figures for `CSCC[C@H](NC(=O)[C@@H](CC(C)C)NC(=O)[C@H](Cc1ccccc1)NC(=O)[C@@H](CCSC)NC(=O)[C@@H](N)Cc1ccc(O)cc1)C(=O)N[C@@H](CC(=O)O)C(N)=O`: 120 nM and 330 nM. In the case of `CSCC[C@H](NC(=O)[C@H](CC(C)C)NC(=O)[C@H](Cc1c[nH]cn1)NC(=O)[C@@H](Cc1ccccc1)NC(=O)[C@@H](CCSC)NC(=O)[C@@H](N)Cc1ccc(O)cc1)C(=O)N[C@@H](CC(=O)O)C(N)=O`, the Ki at Mu-type opioid receptor [1] turned out to be 2350 nM; in test [2], 39.6 nM. For the same compound, the Selectivity in test [5] amounted to 59. On to `CSCC[C@H](NC(=O)[C@H](CC(C)C)NC(=O)[C@@H](Cc1c[nH]cn1)NC(=O)[C@H](Cc1ccccc1)NC(=O)[C@@H](CCSC)NC(=O)[C@@H](N)Cc1ccc(O)cc1)C(=O)N[C@@H](CC(=O)O)C(N)=O`, for which the Selectivity in test [5] is 178. Turning to `CSCC[C@H](NC(=O)[C@H](CC(C)C)NC(=O)[C@H](Cc1ccccc1)NC(=O)[C@@H](CCSC)NC(=O)[C@@H](N)Cc1ccc(O)cc1)C(=O)N[C@@H](CC(=O)O)C(N)=O`, the Ki came out at 12.6 nM in test [3] and 352 nM at Mu-type opioid receptor [4].
